Source: PubChem BioAssay
Rows were chosen to be rich in hits. Some 2.2% of all compounds tested hit in one or more screens of this group.
GLD-1 TGE inh: GLD-1/TGE RNA complex disruptors, primary screen, biochemical, fluorescence polarization. hit rate 0.44% among 320,000. Female germline-specific tumor suppressor gld-1 (Caenorhabditis elegans), Q17339. purified GLD-1 + fluorescein TGE RNA. inhibition, % at 5.96 µM;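 active means percent inhibition above a per-plate cutoff, the plate mean of test compounds plus 3 SD, cut at about 30% in these data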
BCLXL inh: inhibitors of human Bcl-xL, primary screen, biochemical, fluorescence polarization, HTS. Bcl-2-like protein 1 (Homo sapiens), Q07817. GST-Bcl-xL / FITC-Bim BH3 peptide fluorescence polarization. inhibition, % at 10.9 µM. hit rate 0.7% among 320,000. AID 2129, 2009;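 active means inhibition above the mean of all tested compounds plus 3 SD, cutoff set per campaign, cut at about 30% in these data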;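 further: inhibitors lower millipolarization by displacing the labeled peptide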
MEX-5 binding: MEX-5 zinc finger RNA-binding disruptors – biochemical, C. elegans, fluorescence polarization, MLPCN library, primary screen. hit rate 0.38% among 300,000. AID 1832, 2009. MEX-5/FITC-TCR2 RNA binding; stronger effect = lower value. activity score (negative = inhibition of binding), % at 10 µM;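 active means inhibition past about -25% in most replicates, and total fluorescence under double the plate's negative control median, limit read from the data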
VIM-2 inh: VIM-2 metallo-beta-lactamase inhibitors, primary screen, biochemical, epi-absorbance readout, Pseudomonas aeruginosa enzyme; purified VIM-2, nitrocefin hydrolysis, epi-absorbance fluorescence; inhibition, % at 5.6 µM; hit rate 0.89% among 290,000;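 active means inhibition above the mean of all tested compounds plus 3 SD, cutoff set per screening run, cut at about 7.5% in these data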;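 further: red hydrolysis product quenches plate fluorescence so inhibitors raise well fluorescence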
EBV gp42 block: Epstein-Barr virus gp42 inhibitors, primary screen, biochemical, uHTS, fluorescence polarization | Glycoprotein 42 (Epstein-Barr virus (strain AG876)), Q1HVG2 | Fluorescence polarization binding assay, mP read-out | inhibition, % (tested at 21.74 µM) | hit rate 0.42% among 220,000 | AID 1085, 2008; in the data active means inhibition above about 50%
Target sequence (Q1HVG2 whole entry, looked up): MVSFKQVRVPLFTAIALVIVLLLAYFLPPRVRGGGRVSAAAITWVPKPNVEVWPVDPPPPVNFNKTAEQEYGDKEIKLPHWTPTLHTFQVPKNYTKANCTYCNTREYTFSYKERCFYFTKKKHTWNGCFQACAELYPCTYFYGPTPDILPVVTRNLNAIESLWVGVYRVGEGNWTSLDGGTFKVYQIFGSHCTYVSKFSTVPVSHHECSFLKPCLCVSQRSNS
IMP-1 inh-1: IMP-1 metallo-beta-lactamase inhibitors, primary screen, biochemical, epi-absorbance readout, Pseudomonas aeruginosa enzyme | metallo-beta-lactamase IMP-1 (Pseudomonas aeruginosa) | purified IMP-1, nitrocefin hydrolysis, epi-absorbance fluorescence | inhibition, % at 5.6 µM | hit rate 0.45% among 290,000 | AID 1556, 2009;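 active means inhibition above the mean plus 3 SD of all compounds in the same screening run, cut at about 4.5% in these data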
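Assay system: purified recombinant IMP-1 beta-lactamase. Input: IMP-1 0.2 nM before substrate addition. Buffer or medium: Zinc- and detergent-supplemented HEPES buffer, pH 7.1. Schedule: 25 °C, 15 min preincubation, 25 min reaction. Signal: Epi-absorbance fluorescence, 480 nm excitation, 530 nm emission. Evaluation: percent inhibition from optical density relative to buffer-blank wells.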
IMP-1 inh-2: IMP-1 metallo-beta-lactamase inhibitors, confirmation, selectivity assay for selective VIM-2 inhibitor project, biochemical, epi-absorbance readout, triplicate; shares compounds with VIM-2 inh; purified IMP-1, nitrocefin hydrolysis, epi-absorbance fluorescence; inhibition, % at 5.6 µM; 1,300 tested, under 10 active; call rule not given here
VIM-2 FRET ctr: VIM-2 inhibitors in FRET format, confirmation, artefact control for selective VIM-2 inhibitor project, biochemical, epi-absorbance artifact exclusion | purified VIM-2, CCF2 FRET substrate hydrolysis | inhibition, % at 5.6 µM | shares compounds with VIM-2 inh | hit rate 23% among 1,300;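 active means inhibition above the mean of all tested compounds plus 3 SD, cut at about 19% in these data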
TEM-1 counter: TEM-1 serine beta-lactamase inhibitors, counter-screen for VIM-2 inhibitor project, biochemical, epi-absorbance, HTS; inhibition, % at 5.6 µM; shares compounds with VIM-2 inh; hit rate 3% among 1,300; AID 1866, 2009; Purified TEM-1, nitrocefin hydrolysis, epi-absorbance fluorescence;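 active means inhibition above that campaign's mean inhibition plus 3 SD, cut at about 0.46% in these data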
Target sequence (P62593 whole entry, looked up): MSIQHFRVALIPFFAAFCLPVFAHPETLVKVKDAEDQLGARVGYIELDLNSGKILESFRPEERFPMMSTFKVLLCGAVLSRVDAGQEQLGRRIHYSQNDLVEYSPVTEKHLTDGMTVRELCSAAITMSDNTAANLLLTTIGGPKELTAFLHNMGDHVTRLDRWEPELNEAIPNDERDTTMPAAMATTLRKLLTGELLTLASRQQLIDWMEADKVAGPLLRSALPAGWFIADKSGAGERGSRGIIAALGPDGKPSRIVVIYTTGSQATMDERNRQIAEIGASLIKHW
VIM-2 confirm 2: VIM-2 metallo-beta-lactamase inhibitors, confirmation, biochemical, epi-absorbance, hits shared with IMP-1 screen; AID 2187, 2009; shares compounds with VIM-2 inh; purified VIM-2, nitrocefin hydrolysis; inhibition, % at 5.6 µM; hit rate 96% among 1,300;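 active means inhibition of the VIM-2 beta-lactamase enzyme above about 11% from the earlier first-round screen, limit read from the data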
Numbers stand for hits; - = inactive; . = not tested or not shown.

SMILES	GLD-1 TGE inh	BCLXL inh	MEX-5 binding	VIM-2 inh	EBV gp42 block	IMP-1 inh-1	IMP-1 inh-2	VIM-2 FRET ctr	TEM-1 counter	VIM-2 confirm 2
COc1ccc(S(=O)(=O)NCc2nc3nc(C)cc(C)n3n2)cc1OC	-	-	-	-	.	-	.	.	.	.
CCCCNC(=O)CN(Cc1ccco1)S(=O)(=O)c1ccc(C(C)=O)cc1	-	-	.	.	.	.	.	.	.	.
CCCCCCOc1ccc(N2C(=O)CC(SCCN)C2=O)cc1 (stereo not drawn)	-	-	-	15	.	-	-	-	-	-
Cn1c(=O)c2c(SCc3cccnc3)nc(C3CC3)nc2n(C)c1=O	-	-	-	29.4	-	-	-	-	-	49.0
Cc1cccc(NC(=O)c2cnccn2)c1	-	-	-	-	.	-	.	.	.	.
COc1ccccc1NC(=O)C(=O)NCCC1CCCCN1S(=O)(=O)c1ccc(F)cc1 (stereo not drawn)	-	-	-	.	.	.	.	.	.	.
O=C(CSc1nnc(NC(=O)c2ccccc2F)s1)NC1CCCC1	-	-	-	13	.	-	-	24	-	15
COc1ccc(C(=O)N/C(=C\c2ccco2)C(=O)NCCCn2ccnc2)cc1	-	-	-	-	-	-	.	.	.	.
CCOC(=O)c1cnc2c(CC)cccc2c1NCCN1CCOCC1	-	-	-	14.1	.	-	-	-	-	23.6
Cc1ccc2oc(=O)c3cc(C(=O)NCCN4CCc5ccccc5C4)sc3c2c1	-	-	-	-	-	-	.	.	.	.
CN1CCN(c2ccc(C(=O)c3ccc(F)cc3)cc2)CC1	-	-	-	24.2	-	-	-	-	-	39.9
CCOc1cc(N2CCOCC2)c(OCC)cc1NC(=O)c1cc(S(=O)(=O)N2CCOCC2)ccc1C	-	.	.	.	.	.	.	.	.	.
Cc1cccc(CC(=O)NCC(=O)NCc2cc(=O)n(C)c(=O)n2C)c1	-	-	-	-	.	-	.	.	.	.
O=C(COc1ccc2c(-c3ccccc3)cc(=O)oc2c1)NCCCN1CCOCC1	-	-	-	-	.	-	.	.	.	.
O=C(O)c1ccccc1NCc1ccco1	-	-	-	-	-	-	.	.	.	.
Cc1cc(C)cc(NC(=O)c2ccc(NC(=O)c3ccco3)cc2)c1	-	-	-	-	.	-	.	.	.	.
O=C(CSc1ncn[nH]1)N1N=C(c2ccc(Cl)cc2)CC1c1ccco1 (stereo not drawn)	-	-	-	13	-	-	-	30	-	17
Cc1ccc2nc(Cl)c3cc(C(=O)NCCCN4CCCC4)sc3c2c1	-	-	-	13	-	-	-	-	-	27
Cc1sc(NC(=O)c2ccco2)c(CN2CCC(C)CC2)c1C	-	-	-	-	-	-	.	.	.	.
Cc1ncc(CO)c2c1Oc1nc(-c3ccccc3)nc(SCC(=O)N3CCCCC3)c1C2	-	-	-	-	.	-	.	.	.	.
CCOC(=O)N1CCC(Nc2ccc3nnc(-c4ccccc4)n3n2)CC1	-	-	-	15	-	-	-	-	-	24
Clc1ccc(-c2csc(=Nc3cccnc3)n2CCCn2ccnc2)cc1Cl	-	-	-	29.6	-	-	-	-	-	35.2
CCc1nn(CC(=O)N2CCN(CC)CC2)c(=O)c2cc3sccc3n12	-	-	-	41	.	-	-	-	-	50
CN1CCN(CCNC(=O)c2cc3c(=O)n(C)c4ccccc4c3n2C)CC1	-	-	-	21	-	-	-	-	-	33
Cc1nn(CC(=O)NCCCN2CCC(N3CCCCC3)CC2)c(=O)c2cc(-c3ccccc3)nn12	-	-	-	22	.	-	-	-	-	37
SMILES	GLD-1 TGE inh	BCLXL inh	MEX-5 binding	VIM-2 inh	EBV gp42 block	IMP-1 inh-1	IMP-1 inh-2	VIM-2 FRET ctr	TEM-1 counter	VIM-2 confirm 2
CCN(CC)CCSc1nnc2c3ccccc3n(Cc3ccccc3)c2n1	-	-	-	31	-	-	-	-	-	49
CCC(CO)Nc1ccc(-c2nn(C)c(=O)c3ccccc23)cc1[N+](=O)[O-] (stereo not drawn)	-	-	-	25	-	-	-	-	-	45
CCN(CC)CCn1nc2c3c(cccc3c1=O)-c1ccccc1-2	-	-	-	17	-	-	-	-	-	29
C/C(Cl)=C\Cn1c(NCCCn2ccnc2)nc2c1c(=O)n(C)c(=O)n2C	-	-	-	31	-	-	-	-	-	49
COc1ccc(CC(=O)NC2CCS(=O)(=O)C2)cc1 (stereo not drawn)	-	-	-	.	.	.	.	.	.	.
c1ccc2c(c1)oc1c(NCCCn3ccnc3)ncnc12	-	-	-	56	-	-	-	-	-	60
COc1ccccc1N1CCN(S(=O)(=O)CCNC(=O)C2CCCC2)CC1	-	-	-	.	.	.	.	.	.	.
O=C(c1ccccc1)c1ccc(N2CCNCC2)cc1	.	.	.	18.2	-	-	-	-	-	45.6
CN1CCN(c2ccc(NC(=O)N3CCc4ccccc43)cc2)CC1	-	-	-	28	.	-	-	-	-	40
CN(C)c1ccc(/C=N/N(CCC(=O)NC(C)(C)C)C2=NS(=O)(=O)c3ccccc32)cc1	-	-	-53.0	19.7	.	-	-	-	-	-
N#CC(=C=[N-])C1=C(C#N)C(c2ccccc2F)C([n+]2ccccc2)C(O)(C2CC2)N1 (stereo not drawn)	-	-	-	-	-	-	.	.	.	.
O=C(COc1ccc2c(c1)oc(=O)c1ccccc12)NCCN1CCOCC1	-	-	-	19.3	.	-	-	-	-	27.1
CN1CCN(C(=O)c2ccccc2NC(=O)c2sc3ccccc3c2Cl)CC1	-	-	-	-	.	-	.	.	.	.
O=[N+]([O-])c1ccccc1/C=C/C=N/n1c(-c2ccccc2F)n[nH]c1=S	-	-	-	13.5	-	-	-	33.7	-	21.2
O=C(O)CCC(=O)N1CCN(c2ccc(C(=O)c3ccc(F)cc3)cc2)CC1	-	-	-	15.9	-	-	-	-	-	-
